Hits are enriched below; roughly 2.4% of the tested compounds scored in any of these assays.
MC4R antagonist: blocks human MC4R cAMP signaling; P32245; MC4R-expressing cells, MTII-stimulated cAMP, LANCE TR-FRET; inhibition, % at 6.5 µM; hit rate 0.48% among 360,000; AID 540295;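 active = inhibition above its plate's cutoff, the mean of tested wells on that plate plus 3 SD, cut at about 29% in these data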
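Material – human MC4R-expressing U2OS cells · Repeats – no replicates · Detection – TR-FRET with Eu-cAMP and labeled anti-cAMP, 671 nm · Times – compound 30 min, challenge 1 h, detection 1 h · Compound – single nominal compound dose of 6.5 µM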
aDG glyco up: alpha-DG glycosylation activation; activation, % at 10 µM; AID 624168; hit rate 0.22% among 360,000; Pro5-aDG cells, alpha-DG glycosylation AlphaScreen (IIH6); 0% Pro5, 100% B10-LARGE cell signal;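 active = activation of at least 8% versus controls, or a plate z-score of at least 8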;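 also: Pro5 are CHO cells carrying HIG-tagged alpha-DG that lacks glycosylation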
TAG inh: inhibitors of triacylglycerol accumulation; H9c2 cells, Nile Red lipid (TAG) fluorescence; cells loaded with 200 µM oleic acid; hit rate 0.66% among 230,000; AID 651582; inhibition, % at 12.5 µM;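 active = pattern-corrected inhibition of lipid staining of at least 50% with the nuclear-stain viability signal not falling by more than 50%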
NTR1 agonist: NTR1 (human) agonism; AID 493036; NTR1-U2OS beta-arrestin-GFP spot imaging, agonist mode; hit rate 0.17% among 330,000; activation, % at 20 µM; P30989;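 active = activation at or above 40% of the spot to cytoplasm intensity ratio, with at least 20 cells analyzed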
Target sequence (P30989 whole entry, looked up): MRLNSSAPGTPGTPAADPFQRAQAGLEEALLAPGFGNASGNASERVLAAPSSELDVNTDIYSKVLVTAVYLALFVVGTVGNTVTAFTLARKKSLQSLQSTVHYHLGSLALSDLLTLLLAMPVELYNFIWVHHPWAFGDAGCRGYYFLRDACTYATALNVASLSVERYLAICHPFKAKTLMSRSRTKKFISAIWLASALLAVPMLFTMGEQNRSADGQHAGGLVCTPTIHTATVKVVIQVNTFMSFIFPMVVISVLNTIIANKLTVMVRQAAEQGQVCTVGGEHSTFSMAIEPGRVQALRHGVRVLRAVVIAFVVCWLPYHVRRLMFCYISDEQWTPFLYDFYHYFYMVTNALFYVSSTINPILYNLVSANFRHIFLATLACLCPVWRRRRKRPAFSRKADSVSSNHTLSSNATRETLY
MC4R ag barr: activates human MC4R beta-arrestin recruitment; P32245; U2OS MC4R beta-arrestin complementation, luminescence; percent of melanotan II response, DMSO zero; activation, % at 8.9 µM; hit rate 0.98% among 360,000; AID 540308;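 active = activation above a per-plate cutoff, the mean activation of sample wells on that plate plus 3 SD, cut at about 8% in these data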
Tb MetRS inh: blocks T. brucei methionyl-tRNA synthetase activity; purified T. brucei MetRS, ATP depletion, Kinase-Glo luminescence; inhibition, % at 11.9 µM; hit rate 0.4% among 360,000; AID 624268;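 active = inhibition above a per-plate cutoff of the control wells' mean inhibition plus 3 SD, cut at about 5.5% in these data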
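System: purified T. brucei MetRS enzyme / Detection: Kinase-Glo luciferase luminescence reporting remaining unconsumed ATP / Medium: HEPES buffer with MgCl2, KCl, DTT, spermine, BSA, pyrophosphatase / Replication: singlicate, one well per compound / Evaluation: percent inhibition relative to median high and low control wells / Schedule: 2 h aminoacylation at 25 °C after 15 min preincubation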
H9c2 TAG conf: triacylglycerol accumulation inhibition, confirmation. H9c2 lipid accumulation, Nile Red fluorescence; cells loaded with 200 µM oleic acid. hit rate 71% among 990. AID 651629. shares compounds with TAG inh. inhibition, % at 12.5 µM;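 active = mean inhibition across replicates of 40% or more; inactive = mean inhibition below 40%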
Hits are given with their value; n = inactive; x = no result given.

SMILES	MC4R antagonist	aDG glyco up	TAG inh	NTR1 agonist	MC4R ag barr	Tb MetRS inh	H9c2 TAG conf
O=C(Nc1ccc([N+](=O)[O-])cn1)c1cc(-c2cccc(Cl)c2)nc2ccccc12	n	n	67.6	n	n	n	52.5
CC1(C(=O)NCc2ccco2)CCN1C(=O)C1(c2ccccc2)CC1 (configuration not stated)	n	n	n	x	n	n	x
CC(C)CNC(=O)CCCSc1nc2ccccc2[nH]1	n	n	n	n	n	n	x
Cc1onc(-c2ccccc2Cl)c1C(=O)NNC(=O)c1ccc(F)cc1	n	n	x	n	n	n	x
C=CCNc1nc(Nc2ccc([N+](=O)[O-])cc2)nc(N2CCCC2)n1	n	n	x	n	n	n	x
CC(O)(c1cccc(F)c1)c1nc(-c2csc3ccccc23)cs1 (configuration not stated)	n	n	n	x	n	n	x
CCOc1ccccc1-c1nc(-c2ccc(NC(=O)Cc3ccccc3OC)cc2)no1	n	n	71.4	n	n	n	45.9
COc1ccc(CCNc2nnc(Sc3nnnn3-c3ccccc3)s2)cc1OC	n	n	96.8	n	n	n	76.2
COC(=O)Nc1nc2ccc(SC(C)C)cc2[nH]1	n	n	52	n	n	n	61
CNC(=O)c1ccc(-c2sc3nc(N4CCOCC4)c4c(c3c2N)CC(C)(C)OC4)o1	n	n	52	n	n	n	67
Cc1cccc(-c2ccc(O)cc2CN2CCN(c3ncc(Cc4ccccc4)cn3)CC2)c1	x	n	x	x	x	n	x
CNCCCN1c2ccccc2CCc2ccccc21	n	n	57.2	n	n	n	47.0
Nc1c(C(=O)NC2CCCC2)c2nc3ccccc3nc2n1/N=C/c1cccnc1	n	n	69	n	n	n	72
Cc1nn(-c2ccccc2)c(-c2ccccc2[N+](=O)[O-])c1CC#N	x	n	x	x	x	n	x
CC(=O)c1ccc(OCC(=O)NC(=O)NC2CCCC2)cc1	n	n	n	x	n	n	x
COc1ccc(C2=C(C=Nc3c(C)n(C)n(-c4ccccc4)c3=O)C(c3ccccc3C)c3ccccc3O2)cc1OC (configuration not stated)	n	n	61	n	n	n	n
O=C(Cn1nnc(-c2ccccc2)c1COc1ccc2ccccc2c1)NCC1CC1	n	n	n	x	n	n	x
CN(C)CCn1c(=O)n(-c2ccc(F)cc2)c(=O)c2c3c(sc21)CCCCC3	n	n	n	n	n	n	x
CN1CCN(C(=O)c2ccc(Cc3cn(C)c4ccccc34)nc2)CC1	n	n	53.7	x	n	n	n
Cc1ccc(CNC(=O)/C=C/[C@H]2O[C@@H](n3cc(C)c(=O)[nH]c3=O)C[C@@H]2O)o1	x	n	x	x	x	n	x
CC1CC2(C)Oc3ccccc3CC2C(C)C1CNCCCN(C)C (configuration not stated)	n	n	82	n	n	n	44
OC[C@H]1O[C@@H](c2nc3ccc(-c4nc(-c5cccs5)no4)cc3[nH]2)C[C@@H]1O	n	n	n	x	n	n	x
CCCCn1c(/C=N/Nc2nc3ccccc3[nH]2)nc2ccccc21	n	n	x	n	n	n	x
CCOC(=O)[C@H]1[C@H]2COc3ccc(Cl)cc3[C@@H]2N2C(=O)c3cc(OC)ccc3NC(=O)[C@@]12C	n	n	58	n	n	n	41
Cc1ccc2oc(NC3=NC4(CCCC4)C4=C(CCCC4=O)N3)nc2c1	n	n	55	x	n	n	62
C[C@H]1CN([C@@H](C)CO)C(=O)c2cc(NC(=O)Nc3cccc4ccccc34)ccc2O[C@@H]1CN(C)Cc1ccc(-c2ccccc2)cc1	n	n	72	n	n	n	71
CCCCCC(=O)Nc1nc(C)c(-c2csc(Nc3cc(OC)ccc3OC)n2)s1	n	n	59	n	n	n	75
CCCCCCSc1cc(-c2nc3ccc(Cl)cn3c2NC2CCCCC2)ccc1OC	n	n	66	n	n	n	44

Bioassay records from PubChem.
